According to paper PMC4284021 (The Journal of Pharmacy and Pharmacology, 2014):
Several values for one entry are separate records, joined by “and”; a condition that tells them apart may be missing. Equal entries are not always repeated. Marks after values point to notes of the source that are not given here.

Key:
[1] = system: apolipoproteins (apo AI, apo AII, apo B, apo E); assay: Apolipoprotein concentrations by immunoturbidimetric methods in healthy subjects; assay type: in vivo, human; conditions: for Apo AI: Mean % change vs placebo (90 % CI) / Apo AII: Mean % change from baseline (90% CI) / Apo AII: Mean % change vs placebo (90 % CI) / Apo B: Mean % change from baseline (90% CI) / Apo B: Mean % change vs placebo (90 % CI) / Apo E: Mean % change from baseline (90% CI) / Apo E: Mean % change vs placebo (90 % CI) / Ratio of apo B/apo AI: Mean % change from baseline (90% CI) / Ratio of apo B/apo AI: Mean % change vs placebo (90 % CI) / Apo AI: Mean % change from baseline (90% CI): day 14
Method in brief: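 Healthy adults took placebo or test compound (10, 100, 300, 600 mg) as capsules once daily with a low-fat meal for 14–15 days. Apo AI, AII, B and E were measured by immunoturbidimetry on a Roche Modular analyser. Values are percent change from baseline to Day 14, including all randomized subjects given at least one dose.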

healthy subjects = assay: 24-h ambulatory blood pressure monitoring; assay type: in vivo, human; conditions: for effect on 24-h ambulatory systolic or diastolic blood pressure: 600 mg compared with placebo
Method in brief: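 Double-blind crossover cohort (n = 15): placebo or 600 mg/day oral test compound for 14 days, then the other treatment after a 21-day washout. Subjects wore the ambulatory monitor about 12 h before Day 1 baseline. On Day 14, dosing came about 1 h after monitoring began. Readings every 20 min by day, every 30 min at night. The first hour was excluded. Value is mean SBP/DBP over the 24 h after dosing.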

[2] = 600 mg, 24-h ABPM, Day 1 (baseline), mean (90% CI)
[3] = 600 mg/day for 14 days, 24-h ABPM
[4] = 600 mg/day for 14 days, 24-h ABPM, (90% CI)
[5] = 600 mg/day, 24-h ABPM, Day 14, mean (90% CI)

**Q.** For `Cc1cc(C)c2c(c1)[C@@H](N(Cc1cc(C(F)(F)F)cc(C(F)(F)F)c1)c1nnn(C)n1)CCCN2C[C@H]1CC[C@H](C(=O)O)CC1` [evacetrapib], which “Apo AI: Mean % change vs placebo (90 % CI)” value ([1]; 10 mg/day) is on record?
**A.** The value was 15.29 (7.74, 22.84) ^** %.

**Q.** And the “Apo AII: Mean % change from baseline (90% CI)” value ([1]; 10 mg/day)?
**A.** Its value is −1.30 (−5.34, 2.73) %.

**Q.** And the “Apo AII: Mean % change vs placebo (90 % CI)” value ([1]; 10 mg/day)?
**A.** Its value is 4.29 (−0.90, 9.48) %.

**Q.** What about the “Apo B: Mean % change from baseline (90% CI)” value ([1]; 10 mg/day) of the same compound?
**A.** The value was −8.09 (−13.41, −2.77) %.

**Q.** And the “Apo B: Mean % change vs placebo (90 % CI)” value ([1]; 10 mg/day)?
**A.** Its value is −15.05 (−22.68, −7.43) ^** %.

**Q.** What about the “Apo E: Mean % change from baseline (90% CI)” value ([1]; 10 mg/day) of the same compound?
**A.** The value was 19.70 (5.10, 34.30) %.

**Q.** What about the “Apo E: Mean % change vs placebo (90 % CI)” value ([1]; 10 mg/day) of the same compound?
**A.** Its value is 8.36 (−2.89, 19.60) %.

**Q.** What about the “Ratio of apo B/apo AI: Mean % change from baseline (90% CI)” value ([1]; 10 mg/day) of the same compound?
**A.** Its value is −6.87 (−12.72, −1.02) %.

**Q.** What about the “Ratio of apo B/apo AI: Mean % change vs placebo (90 % CI)” value ([1]; 10 mg/day) of the same compound?
**A.** The value was −26.63 (−34.88, −18.38) ^*** %.

**Q.** What about the “Apo AI: Mean % change from baseline (90% CI)” value ([1]; 100 mg/day) of the same compound?
**A.** The value was 24.61 (20.07, 29.15) %.

**Q.** And the “Apo AI: Mean % change vs placebo (90 % CI)” value ([1]; 100 mg/day)?
**A.** Its value is 36.37 (27.66, 45.08) ^*** %.

**Q.** And the “Apo AII: Mean % change from baseline (90% CI)” value ([1]; 100 mg/day)?
**A.** Its value is 8.85 (4.69, 13.02) %.

**Q.** And the “Apo AII: Mean % change vs placebo (90 % CI)” value ([1]; 100 mg/day)?
**A.** The value was 14.44 (7.16, 21.72) ^** %.

**Q.** What about the “Apo B: Mean % change from baseline (90% CI)” value ([1]; 100 mg/day) of the same compound?
**A.** The value was −17.64 (−20.84, −14.43) %.

**Q.** And the “Apo B: Mean % change vs placebo (90 % CI)” value ([1]; 100 mg/day)?
**A.** The value was −24.60 (−31.28, −17.92) ^*** %.

**Q.** What about the “Apo E: Mean % change from baseline (90% CI)” value ([1]; 100 mg/day) of the same compound?
**A.** Its value is 55.81 (36.13, 75.50) %.

**Q.** What about the “Apo E: Mean % change vs placebo (90 % CI)” value ([1]; 100 mg/day) of the same compound?
**A.** Its value is 44.47 (14.63, 74.30) ^* %.

**Q.** And the “Ratio of apo B/apo AI: Mean % change from baseline (90% CI)” value ([1]; 100 mg/day)?
**A.** Its value is −31.84 (−35.59, −28.09) %.

**Q.** What about the “Ratio of apo B/apo AI: Mean % change vs placebo (90 % CI)” value ([1]; 100 mg/day) of the same compound?
**A.** The value was −51.60 (−59.36, −43.83) ^*** %.

**Q.** What about the “Apo AI: Mean % change from baseline (90% CI)” value ([1]; 300 mg/day) of the same compound?
**A.** Its value is 28.75 (23.70, 33.80) %.

**Q.** And the “Apo AI: Mean % change vs placebo (90 % CI)” value ([1]; 300 mg/day)?
**A.** The value was 40.50 (31.66, 49.34) ^*** %.

**Q.** What about the “Apo AII: Mean % change from baseline (90% CI)” value ([1]; 300 mg/day) of the same compound?
**A.** Its value is 11.93 (7.75, 16.10) %.

**Q.** And the “Apo AII: Mean % change vs placebo (90 % CI)” value ([1]; 300 mg/day)?
**A.** Its value is 17.52 (10.86, 24.17) ^*** %.

**Q.** What about the “Apo B: Mean % change from baseline (90% CI)” value ([1]; 300 mg/day) of the same compound?
**A.** The value was −18.85 (−22.45, −15.25) %.

**Q.** What about the “Apo B: Mean % change vs placebo (90 % CI)” value ([1]; 300 mg/day) of the same compound?
**A.** Its value is −25.81 (−32.59, −19.04) ^*** %.

**Q.** What about the “Apo E: Mean % change from baseline (90% CI)” value ([1]; 300 mg/day) of the same compound?
**A.** The value was 76.75 (62.23, 91.28) %.

**Q.** And the “Apo E: Mean % change vs placebo (90 % CI)” value ([1]; 300 mg/day)?
**A.** The value was 65.40 (40.39, 90.42) ^*** %.

**Q.** And the “Ratio of apo B/apo AI: Mean % change from baseline (90% CI)” value ([1]; 300 mg/day)?
**A.** The value was −35.69 (−39.92, −31.46) %.

**Q.** What about the “Ratio of apo B/apo AI: Mean % change vs placebo (90 % CI)” value ([1]; 300 mg/day) of the same compound?
**A.** Its value is −55.45 (−63.26, −47.63) ^*** %.

**Q.** And the “decrease in apo B” value ([1]; 600 mg, Day 14, vs placebo)?
**A.** The value was 26% and 26.1%.

**Q.** And the “decrease in apo B/AI ratio” value ([1]; 600 mg, Day 14, vs placebo)?
**A.** Its value is 56.5%.

**Q.** What about the “Apo AI: Mean % change from baseline (90% CI)” value ([1]; 600 mg/day) of the same compound?
**A.** Its value is 29.93 (24.51, 35.35) %.

**Q.** What about the “Apo AI: Mean % change vs placebo (90 % CI)” value ([1]; 600 mg/day) of the same compound?
**A.** The value was 42% and 41.7% and 41.69 (32.70, 50.67) ^*** %.

**Q.** And the “Apo AII: Mean % change from baseline (90% CI)” value ([1]; 600 mg/day)?
**A.** The value was 12.91 (8.06, 17.77) %.

**Q.** What about the “Apo AII: Mean % change vs placebo (90 % CI)” value ([1]; 600 mg/day) of the same compound?
**A.** The value was 18.5% and 18.50 (11.71, 25.29) ^*** %.

**Q.** What about the “Apo B: Mean % change from baseline (90% CI)” value ([1]; 600 mg/day) of the same compound?
**A.** The value was −19.17 (−22.94, −15.41) %.

**Q.** And the “Apo B: Mean % change vs placebo (90 % CI)” value ([1]; 600 mg/day)?
**A.** Its value is −26.14 (−32.97, −19.30) ^*** %.

**Q.** What about the “Apo E: Mean % change from baseline (90% CI)” value ([1]; 600 mg/day) of the same compound?
**A.** The value was 85.48 (65.47, 105.49) %.

**Q.** And the “Apo E: Mean % change vs placebo (90 % CI)” value ([1]; 600 mg/day)?
**A.** Its value is 74.1% and 74.13 (47.95, 100.31) ^*** %.

**Q.** And the “Ratio of apo B/apo AI: Mean % change from baseline (90% CI)” value ([1]; 600 mg/day)?
**A.** The value was −36.74 (−41.23, −32.25) %.

**Q.** What about the “Ratio of apo B/apo AI: Mean % change vs placebo (90 % CI)” value ([1]; 600 mg/day) of the same compound?
**A.** The value was −56.50 (−64.39, −48.61) ^*** %.

**Q.** And the “effect on 24-h ambulatory systolic or diastolic blood pressure” value (healthy subjects)?
**A.** The value was “No significant differences”.

**Q.** And the “effect on 24-h ambulatory systolic or diastolic blood pressure” value (healthy subjects; listed as Evacetrapib)?
**A.** The value was “did not produce any significant effect”.

**Q.** What about the “correlation between exposure and blood pressure (Spearman's rank correlation coefficient)” value (healthy subjects; 600 mg crossover cohort, P = 0.964) of the same compound?
**A.** The value was 0.00954.

**Q.** And the “Diastolic blood pressure, Day 1 mean” value (healthy subjects; [2])?
**A.** Its value is 68.27 (64.82, 71.72) mmHg.

**Q.** And the “Systolic blood pressure, Day 1 mean” value (healthy subjects; [2])?
**A.** The value was 112.16 (109.12, 115.19) mmHg.

**Q.** And the “Diastolic blood pressure, Difference (comparison with placebo)” value (healthy subjects; [3])?
**A.** The value was −2.28 mmHg.

**Q.** And the “Systolic blood pressure, Difference (comparison with placebo)” value (healthy subjects; [3])?
**A.** The value was −1.96 mmHg.

**Q.** What about the “Diastolic blood pressure, LS mean change” value (healthy subjects; [4]) of the same compound?
**A.** The value was 0.60 (−1.45, 2.65) mmHg.

**Q.** What about the “Systolic blood pressure, LS mean change” value (healthy subjects; [4]) of the same compound?
**A.** Its value is −0.27 (−2.64, 2.11) mmHg.

**Q.** What about the “Diastolic blood pressure, Day 14 mean” value (healthy subjects; [5]) of the same compound?
**A.** The value was 73.72 (70.26, 77.18) mmHg.

**Q.** And the “Systolic blood pressure, Day 14 mean” value (healthy subjects; [5])?
**A.** The value was 118.28 (113.78, 122.77) mmHg.
